Test results published in ChEMBL document CHEMBL3124926, “Identification of highly efficacious glucocorticoid receptor agonists with a potential for reduced clinical bone side effects” (J Med Chem, 2014).

Key:
[1] = target: T1, Glucocorticoid receptor (Homo sapiens) (UniProt P04150); test: Transrepression activity at glucocorticoid receptor in human fibroblasts assessed as inhibition of IL-1-induced IL-6 production at 2 uM after 18 to 24 hrs relative to dexomethasone
T1 sequence (whole entry): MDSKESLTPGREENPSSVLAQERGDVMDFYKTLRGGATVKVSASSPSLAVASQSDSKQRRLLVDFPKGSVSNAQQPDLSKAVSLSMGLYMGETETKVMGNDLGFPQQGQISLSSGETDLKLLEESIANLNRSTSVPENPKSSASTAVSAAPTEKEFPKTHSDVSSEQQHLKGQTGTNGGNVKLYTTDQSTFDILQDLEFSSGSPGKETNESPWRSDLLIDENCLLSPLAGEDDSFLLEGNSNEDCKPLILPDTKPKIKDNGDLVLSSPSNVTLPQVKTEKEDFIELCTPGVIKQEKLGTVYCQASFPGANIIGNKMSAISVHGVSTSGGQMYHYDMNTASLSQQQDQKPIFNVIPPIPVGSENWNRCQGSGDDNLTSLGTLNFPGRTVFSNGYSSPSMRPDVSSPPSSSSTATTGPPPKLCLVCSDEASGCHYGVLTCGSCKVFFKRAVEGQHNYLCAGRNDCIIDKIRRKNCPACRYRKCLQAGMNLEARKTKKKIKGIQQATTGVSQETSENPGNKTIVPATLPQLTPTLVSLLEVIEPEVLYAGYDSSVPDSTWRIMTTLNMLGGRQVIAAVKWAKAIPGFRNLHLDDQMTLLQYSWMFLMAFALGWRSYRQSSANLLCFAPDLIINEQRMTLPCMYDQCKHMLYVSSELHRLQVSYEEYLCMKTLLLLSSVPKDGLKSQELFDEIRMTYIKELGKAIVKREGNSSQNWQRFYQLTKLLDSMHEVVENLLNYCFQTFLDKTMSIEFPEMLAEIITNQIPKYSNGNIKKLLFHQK
How it was run: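 Human foreskin fibroblasts grown in Iscove's medium with 10% charcoal/dextran-treated FBS, plated at 20000/well two days before. Medium replaced, then compound (0.4% DMSO final) and recombinant human IL-1 (1 ng/mL final) added. 18–24 h at 37 °C; IL-6 in medium quantified by electrochemiluminescence, DELFIA or ELISA. IC50 by four-parameter fit of duplicate 11-point curves. Efficacy relative to dexamethasone (100%); top concentration 2 μM.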

[2] = target: T1, Glucocorticoid receptor (Homo sapiens); test: Agonist activity at glucocorticoid receptor in human […] cells assessed as suppression of vitamin D-induced osteocalcin production at 2 uM after 48 hrs by Gla-type osteocalcin ELISA relative to dexomethasone; assay type: cell-based
How it was run: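 MG-63 human osteosarcoma cells plated at 20000/well in DMEM/F-12 with 1% charcoal-filtered FBS and 10 μg/mL vitamin C. Medium refreshed next day, then vitamin D (10 nM final) added with compound (2 × 10−6 to 10−10 M), duplicates. Incubated 48 h at 37 °C; supernatant osteocalcin measured by Gla-type ELISA. Vitamin D-only wells = 100%. Max efficacy at 2 μM is relative to dexamethasone (100%).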

[3] = target: T1, Glucocorticoid receptor (Homo sapiens); test: Agonist activity at glucocorticoid receptor in human HeLa cells transfected with luciferase gene linked to MMTV promoter assessed as induction of luciferase transactivation activity at 2 uM after 6 hrs by luminescence assay; assay type: cell-based
How it was run: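 HeLa cells stably carrying an MMTV-luciferase construct, plated the day before at 25000/well in DMEM with 3% FBS. Medium replaced, then compound added (0.2% DMSO final); 1 μM dexamethasone wells = 100% induction, vehicle = background. Incubated 6 h at 37 °C, 5% CO2. Luminescence read after lysis; activation expressed as % of positive control. Top concentration 2 μM.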

[4] = target: T2, Mineralocorticoid receptor (Homo sapiens, UniProt P08235); test: Competitive binding affinity to mineralocorticoid receptor (unknown origin) expressed in baculovirus-infected cell system after 1 hr by fluorescence polarization assay in presence of tetramethylrhodamine-labeled dexamethasone
T2 sequence (P08235 whole entry): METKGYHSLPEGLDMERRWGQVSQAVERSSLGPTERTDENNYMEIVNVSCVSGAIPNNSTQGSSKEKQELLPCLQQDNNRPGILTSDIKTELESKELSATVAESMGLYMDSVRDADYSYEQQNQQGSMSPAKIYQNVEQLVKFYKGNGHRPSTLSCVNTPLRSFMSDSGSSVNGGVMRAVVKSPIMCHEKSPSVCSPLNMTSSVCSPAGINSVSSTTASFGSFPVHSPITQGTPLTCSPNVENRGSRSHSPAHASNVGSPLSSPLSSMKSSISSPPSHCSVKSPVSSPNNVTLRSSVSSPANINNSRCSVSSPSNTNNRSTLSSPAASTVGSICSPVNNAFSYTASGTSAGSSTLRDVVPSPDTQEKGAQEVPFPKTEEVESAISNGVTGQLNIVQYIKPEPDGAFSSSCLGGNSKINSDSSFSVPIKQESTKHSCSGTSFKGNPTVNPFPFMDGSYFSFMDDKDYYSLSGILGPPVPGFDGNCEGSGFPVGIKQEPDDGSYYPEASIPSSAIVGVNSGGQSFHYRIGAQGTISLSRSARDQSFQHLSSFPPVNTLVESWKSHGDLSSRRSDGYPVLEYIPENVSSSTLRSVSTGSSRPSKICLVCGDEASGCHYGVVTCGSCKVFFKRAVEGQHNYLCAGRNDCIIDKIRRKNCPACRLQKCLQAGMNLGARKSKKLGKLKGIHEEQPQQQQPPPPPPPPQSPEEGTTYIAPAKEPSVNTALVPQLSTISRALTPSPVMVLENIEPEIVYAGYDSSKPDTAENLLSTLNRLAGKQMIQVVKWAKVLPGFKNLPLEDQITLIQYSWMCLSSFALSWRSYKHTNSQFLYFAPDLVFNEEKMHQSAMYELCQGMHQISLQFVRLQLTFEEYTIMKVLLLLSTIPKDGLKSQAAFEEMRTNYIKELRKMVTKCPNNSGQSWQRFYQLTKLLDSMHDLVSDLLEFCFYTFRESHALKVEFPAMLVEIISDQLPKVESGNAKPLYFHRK
How it was run: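 Lysates of baculovirus-infected insect cells co-expressing receptor with HSP-70, HSP-90 and p23 (GR diluted 300-fold, MR 17-fold). Probe 5 nM tetramethylrhodamine-dexamethasone in TES/KCl/molybdate/EDTA/CHAPS/glycerol/DTT buffer, pH 7.4, 1% DMSO. 1 h at room temperature in the dark; fluorescence polarization read (ex 550/em 580 nm). Background set with 2 μM dexamethasone. IC50 from duplicate 11-point curves, four-parameter fit, mean of at least two determinations.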

Row | SMILES | Emax [1] [%] | Emax [2] [%] | Emax [3] [%] | IC50 [4] [nM]
1 | Cc1ccc(F)cc1C(C)(C)C[C@@](O)(Cc1cc2ncncc2[nH]1)C(F)(F)F | 72 | 32 | 0 | 475
2 | Cc1ccc(F)cc1C(C)(C)CC(O)(Cc1cc2nc(-c3cccnc3)ncc2[nH]1)C(F)(F)F (racemic) | 92 | 74 | 32 | > 2000
3 | CC(C)(CC(O)(Cc1cc2ncncc2[nH]1)C(F)(F)F)c1cc(Cl)cc2c1OCC2 (racemic) | 87 | 35 | 12 | 340
4 | Cc1ccc(F)cc1C(C)(C)CC(O)(Cc1cc2cc(-c3ccccc3)nnc2[nH]1)C(F)(F)F (racemic) | – | 73 | 75 | > 2000
5 | Cc1ccc(F)cc1C(C)(C)CC(O)(Cc1cc2ncncc2[nH]1)C(F)(F)F (racemic) | 74 | 32 | 0 | 855
6 | CC(C)(CC(O)(Cc1cc2ncncc2[nH]1)C(F)(F)F)c1ccc(F)cc1O (racemic) | 86 | 28 | 22 | 1200
7 | Cc1ccc(F)cc1C(C)(C)CC(O)(Cc1cc2nnccc2[nH]1)C(F)(F)F (racemic) | 85 | 45 | 7 | 615
8 | Cc1ccc(F)cc1C(C)(C)CC(O)(Cc1cc2nc(N3CCS(=O)(=O)CC3)ncc2[nH]1)C(F)(F)F (racemic) | 84 | 80 | 22 | > 2000
9 | Cc1ccc(F)cc1C(C)(C)CC(O)(Cc1cc2nc(-c3ccccc3)ncc2[nH]1)C(F)(F)F (racemic) | 93 | 72 | 36 | 1900
10 | Cc1ccc(F)cc1C(C)(C)C[C@@](O)(Cc1cc2nnccc2[nH]1)C(F)(F)F | 86 | 34 | 0 | 260
